# Source: PubChem BioAssay (Johns Hopkins Ion Channel Center)
# Compounds with a hit are over-represented: about 3.5% of the library has one in this group of screens.
# MrgX1 antagonist – antagonists of human MrgX1 receptor, primary screen, HEK293 cells, Fluo-4 calcium flux; Mas-related G-protein coupled receptor member X1 (Homo sapiens), Q96LB2; BAM8-22 antagonism; stronger effect = lower value; B-score at 10 µM; hit rate 1.3% among 310,000;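 active = calcium-response B-score plate-corrected more than 3 library SD below zero, starting fluorescence within 5 deviations, no agonist response on first addition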;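 also: peak minus trough fluorescence over baseline after final BAM8-22 challenge near maximal dose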
# Target sequence (Q96LB2 whole entry, looked up): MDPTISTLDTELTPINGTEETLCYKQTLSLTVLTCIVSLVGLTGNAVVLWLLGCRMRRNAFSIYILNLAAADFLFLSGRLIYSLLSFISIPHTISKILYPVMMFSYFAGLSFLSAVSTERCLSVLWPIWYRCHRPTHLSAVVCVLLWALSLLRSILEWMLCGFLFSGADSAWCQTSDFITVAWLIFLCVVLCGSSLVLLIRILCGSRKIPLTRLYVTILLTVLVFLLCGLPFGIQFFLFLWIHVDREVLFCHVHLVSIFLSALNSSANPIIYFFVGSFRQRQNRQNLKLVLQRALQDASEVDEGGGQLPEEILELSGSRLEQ
# MrgX1 ag – agonists of human MrgX1 receptor, primary screen, HEK293 cells, Fluo-4 calcium flux. Fluo-4 calcium fluorescence, agonist mode; stronger effect = higher value. Mas-related G-protein coupled receptor member X1 (Homo sapiens), Q96LB2. B-score at 10 µM. hit rate 0.44% among 310,000;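 active = calcium response B-score plate-corrected fluorescence ratio at least 3 library SD, with starting fluorescence B-score inside 5 SD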
#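 Material: HEK293 cells stably expressing human MrgX1 receptor | Quantity: 15,000 cells per well | Times: Cells plated overnight, dye loaded 0.5 h 37 °C, 0.5 h room temperature | Measured by: Kinetic Fluo-4 NW fluorescence of intracellular calcium | Control set: Positive and negative controls per plate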
# RGS4 act – RGS4 potentiators or activators, primary screen, cell-based, HEK293 M3R inducible RGS4, calcium flux; B-score at 10 µM; hit rate 0.92% among 310,000; carbachol calcium flux Fluo4; stronger effect = lower value;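 active = B-score of the integrated calcium signal more than 4 SD below the library mean, with starting fluorescence not abnormally high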;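 also: negative B-score means reduced calcium response which marks RGS4 activation or potentiation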
#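 Material: M3R-expressing HEK293 line, RGS4 induced by doxycycline | Schedule: Overnight RGS4 induction, 30 min dye load 37 °C, 20 min compound RT | Measured by: Fluo4 fluorescence kinetic imaging of calcium | Read-out: Integrated calcium ratio converted to B score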
# RGS4 inh – RGS4 inhibitors, primary screen, cell-based, HEK293 M3R inducible RGS4, calcium flux; Regulator of G-protein signaling 4 (Homo sapiens), P49798; Fluo-4 calcium flux; stronger effect = higher value; triggered by carbachol at its EC20; B-score at 10 µM; hit rate 0.45% among 310,000;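 active = B-score, a plate-corrected calcium signal, over three deviations above library mean, with baseline fluorescence within five deviations of library mean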;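 also: RGS4 expression induced by doxycycline in cells with stable M3 receptor; B-score is computed from the integrated fluorescence ratio over baseline after carbachol; higher B-score means a larger calcium signal and so more RGS4 inhibition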
# Target sequence (P49798 whole entry, looked up): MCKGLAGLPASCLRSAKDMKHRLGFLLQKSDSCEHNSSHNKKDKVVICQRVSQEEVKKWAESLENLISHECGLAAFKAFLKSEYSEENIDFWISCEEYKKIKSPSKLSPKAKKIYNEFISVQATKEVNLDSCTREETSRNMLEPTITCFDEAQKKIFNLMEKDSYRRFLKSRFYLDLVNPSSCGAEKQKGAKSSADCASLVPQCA
# MrgX1 allo act – positive allosteric modulators of MrgX1, primary screen, HEK293 cells, Fluo-4 calcium flux; Mas-related G-protein coupled receptor member X1 (Homo sapiens), Q96LB2; FDSS; stronger effect = higher value; B-score at 10 µM; hit rate 0.63% among 310,000;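 active = plate-corrected calcium response at least 3 library SD above typical, normal starting fluorescence, not activating the receptor alone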;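 also: compound read alongside a low EC10 to EC30 dose of BAM8-22 agonist; peak minus trough fluorescence over baseline measured at the second addition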
# MrgX1 PAM conf – MrgX1 positive allosteric modulators, duplicate retest, confirmation, HEK293 cells, Fluo-4 calcium flux. AID 602413, 2012. shares compounds with MrgX1 allo act. activation (ratio percentage), % at 10 µM. hit rate 13% among 1,200. Fluo-4 calcium fluorescence, FDSS;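 active = ratio at least 3 SD above the weak peptide control, stable starting fluorescence, no direct agonism earlier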;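 also: compound followed by low BAM8-22 agonist challenge near EC20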
# HEK293 Ca flux – nonspecific calcium signal in parental HEK293, confirmation, counter-screen for MrgX1 antagonist project, parental HEK293 cells, Fluo-4 calcium flux. shares compounds with MrgX1 antagonist. Fluo-4 calcium fluorescence, FDSS. fluorescence ratio F(max-min)/F0 at 10 µM. hit rate 2% among 4,000;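 active = duplicate-averaged calcium fluorescence ratio at least three times the standard deviation of buffer wells, a nonspecific response in parental cells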
# HEK293 Ca counter – calcium response in parental HEK293 cells, primary screen, counter-screen for MrgX1 allosteric activator project, cell-based, Fluo-4 calcium flux, duplicate | shares compounds with MrgX1 antagonist | Fluo-4 fluorescence ratio; stronger effect = higher value | fluorescence ratio F(max-min)/F0 at 10 µM | hit rate 0.4% among 4,000 | AID 624114, 2012;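 active = calcium fluorescence ratio, averaged over duplicates, at least 3 SD of the buffer-well ratio, meaning a nonspecific response in receptor-free cells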;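 also: untransfected parental HEK293 lacking MrgX1 used as counterscreen for MrgX1 allosteric activators; fluorescence change taken during the second addition on a kinetic imager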
# HEK293 Ca cntr2 – calcium response in parental HEK293 cells, primary screen, counter-screen for MrgX1 agonist project, cell-based, Fluo-4 calcium flux, duplicate, agonist mode; shares compounds with MrgX1 antagonist; Fluo-4 calcium fluorescence (FDSS); stronger effect = higher value; fluorescence ratio F(max-min)/F0 at 10 µM; hit rate 8.7% among 4,000; AID 624115, 2012;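 active = calcium fluorescence ratio at least three times the spread of buffer wells, meaning a non-specific response in parental cells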
# * marks the source's active call; other numbers are inactive results; i = inactive; / = not tested or not shown.
SMILES,MrgX1 antagonist,MrgX1 ag,RGS4 act,RGS4 inh,MrgX1 allo act,MrgX1 PAM conf,HEK293 Ca flux,HEK293 Ca counter,HEK293 Ca cntr2
O=C(Oc1ccc(Cl)c2cccnc12)N1CCOCC1,i,i,i,i,i,/,/,/,/
COc1ccccc1N1CCN(C(=O)c2cc3cc(C)ccc3[nH]2)CC1,i,i,i,i,11*,i,i,i,i
Cc1ccnc2c(N3C(=O)C4C5C=CC(C5)C4(C)C3=O)cccc12 (centres undefined),i,i,i,i,i,/,/,/,/
CC(C)c1nnc(NC(=O)C2CCCN2C(=O)Nc2ccccc2)s1 (centres undefined),i,i,i,i,i,/,/,/,/
CCc1cccc(NC(=O)c2ccc(NS(=O)(=O)c3c(C)noc3C)cc2)c1,i,i,i,i,15*,15%*,i,i,i
COc1ccccc1C(=O)OCC(=O)Nc1ccccc1OC(F)F,i,i,i,i,7.4*,i,i,i,i
Cc1cc(C)cc(NC(=O)NCc2c(-c3ccccc3)noc2C)c1,i,i,i,i,i,/,/,/,/
Cc1ccc(C(F)(F)F)cc1NC(N)=S,i,i,i,i,7.2*,i,i,i,i
Fc1ccc(OCCOCCN2CCCC2)cc1,i,i,i,i,i,/,/,/,/
CCn1nc(C)c(CN2CCC(C(=O)Nc3cccc(-c4cccc(Cl)c4)c3)CC2)c1C,i,i,i,i,i,/,/,/,/
Cc1ccc(OCc2n[nH]c(=S)n2-c2ccccc2)cc1C,i,i,i,i,8.7*,i,i,i,i
Cc1c(C(=O)Oc2ccc(F)cc2)sc2ncn(Cc3cccc(F)c3)c(=O)c12,i,i,i,i,i,/,/,/,/
COc1ccccc1NS(=O)(=O)c1ccc(O)c(C(=O)OCC(=O)N2c3ccccc3CC2C)c1 (centres undefined),i,i,i,i,i,/,/,/,/
COc1ccc(/C=C/c2c([N+](=O)[O-])c(=O)n(C)c(=O)n2C)c(OC)c1,i,i,i,i,i,/,/,/,/
COc1nc(N)nc(NC23CC4CC(CC(C4)C2)C3)n1,i,i,i,i,15*,22%*,i,i,i
CC(CCc1ccc(O)cc1)N1CCC(Oc2ccc(C(=O)N3CCCC3)cc2)CC1 (centres undefined),i,i,i,i,i,/,/,/,/
O=C(Cc1ccccc1)Nc1ccc(NC(=S)NC(=O)c2ccccc2)cc1,i,i,i,i,i,/,/,/,/
Cc1cc(F)ccc1NC(=O)c1cnccn1,i,i,i,i,11*,i,i,i,i
CCOc1cc(C)c(Cl)cc1S(=O)(=O)N(CC)CC,i,i,i,i,7.5*,i,i,i,i
CCCCCCC1CC(CSC(=N)N)OC1=O (centres undefined),i,i,i,i,6.5*,i,i,i,i
CC(C)(C)OC(=O)N[C@@H](CCCCNC(=O)OCc1ccccc1)c1nnc([C@H](CCCCNC(=O)OCc2ccccc2)NC(=O)OC(C)(C)C)o1,i,i,i,i,i,/,/,/,/
CC(=O)Nc1ccc(NC(=O)c2ccccc2CCc2ccccc2)cc1,i,i,i,i,15*,i,i,i,i
Nn1c(SCC(=O)Nc2cccc(S(N)(=O)=O)c2)nnc1C1CC1,i,i,i,i,7.8*,i,i,i,i
O=C(N/N=C/c1ccc(N2CCOCC2)cc1)c1cccs1,i,i,i,i,i,/,/,/,/
O=C(Nc1nnc(SCC(=O)N2CCCCC2)s1)c1cccs1,i,i,i,i,7.1*,i,i,i,i
SMILES,MrgX1 antagonist,MrgX1 ag,RGS4 act,RGS4 inh,MrgX1 allo act,MrgX1 PAM conf,HEK293 Ca flux,HEK293 Ca counter,HEK293 Ca cntr2
COc1cc(C2NC(=O)NC(O)(C(F)(F)F)C2C(C)=O)cc(OC)c1OC (centres undefined),i,i,i,i,i,/,/,/,/
CC1CCCN(C(=O)CSc2nnc(-c3c[nH]c4ccccc34)o2)C1 (centres undefined),i,i,i,i,9.5*,8.7%*,i,i,i
O=C(NCc1ccc(F)cc1)C1CCCN(S(=O)(=O)c2ccc(-n3cnnn3)cc2)C1 (centres undefined),i,i,i,i,8*,i,i,i,i
CN(Cc1ccc(N(C)C)cc1)C(=O)c1cc2ccccc2o1,i,i,i,i,12*,8.2%*,i,i,i
CC1CCc2c(C(=O)OCC(=O)Nc3cccc(S(=O)(=O)N4CCCCCC4)c3)csc2C1 (centres undefined),i,i,i,i,i,/,/,/,/
CS(=O)(=O)Nc1ccc(C(=O)Nc2ccc3c(c2)OCCO3)cc1,i,i,i,i,i,/,/,/,/
COc1ccc(NS(=O)(=O)c2cccs2)cc1S(=O)(=O)N1CCOCC1,i,i,i,i,i,/,/,/,/
Cc1ccc2nc(Cl)c(-c3ccccc3)cc2c1,i,i,i,i,8.3*,i,i,i,i
CCOC(=O)C1(CC2CCCCO2)CCN(C(=O)Nc2ccccc2SC)CC1 (centres undefined),i,i,i,i,i,/,/,/,/
CC1(C)Cc2ccccc2-c2nnc(SCC(=O)N3CCN(c4ccccc4)CC3)n21,i,i,i,i,10*,9.3%*,i,i,i
CC1CN(CCn2cnc3c(N)ncnc32)CC(C)O1 (centres undefined),i,i,i,i,i,/,/,/,/
CCc1cccc(CC)c1NC(=S)Nc1cccc(Cl)c1Cl,i,i,i,i,25*,i,i,i,i
CCc1nonc1NC(=O)COc1ccc(Cl)c(C)c1,i,i,i,i,12*,i,i,i,i
COc1cccc(C(=O)NCCn2ccc3ccccc32)c1,i,i,i,i,8.8*,i,i,i,i
